# Data published in ChEMBL document CHEMBL4346658, “sp2-Iminosugar glycolipids as inhibitors of lipopolysaccharide-mediated human dendritic cell activation in vitro and of acute inflammation in mice in vivo” (Eur J Med Chem, 2019).
# Calls of active or inactive are those of the source. The calls are words filed in the database; no cut-off is given here.
# What was measured:
# Dendritic cell [1] = test: Antiinflammatory activity in human dendritic cells assessed as CD14-TLR-4 co-localization at 100 uM incubated for 30 mins by DAPI staining based confocal microscopy; type: functional
# Procedure, shortened: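 Monocyte-derived DCs (10^5 per chamber) on poly-L-lysine-coated chamber slides were treated for 30 min, then washed, fixed and permeabilized. They were stained with goat anti-TLR-4 (5 µg mL⁻¹) plus AF488 anti-goat, and anti-CD14-APC, with DAPI nuclei. Confocal imaging gave the Pearson CD14/TLR-4 colocalization coefficient per field of 15–20 cells, from two independent assays.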
# Dendritic cell [2] = test: Antiinflammatory activity in human dendritic cells assessed as reduction in LPS-induced TNFalpha production at 100 uM cotreated with LPS measured after 24 hrs by ELISA; type: functional, cell-based
# Procedure, shortened: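 DCs came from human blood monocytes (Ficoll/Percoll) cultured 5 days with GM-CSF 50 ng ml⁻¹ and IL-4 10 ng ml⁻¹, in RPMI/10% FCS at 37 °C and 5% CO₂. Cells (10^5 per 200 µL) got E. coli K12 LPS (100 ng mL⁻¹) plus compound at the same time. After 24 h, supernatant TNF-α was measured by ELISA, with at least 3 donors and mean ± SEM.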
# Dendritic cell [3] = test: Antiinflammatory activity in human dendritic cells assessed as reduction in LPS-induced TNFalpha production at 100 uM pretreated with LPS for 30 mins followed by compound addition measured after 24 hrs by ELISA; type: functional, cell-based
# Procedure, shortened: (§1)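 Monocyte-derived DCs (10^5 per 200 µL) were stimulated with ultrapure E. coli K12 LPS (100 ng mL⁻¹). Compound was added 0.5, 2, 4 or 6 h after LPS. TNF-α in the supernatant was measured by ELISA 24 h after stimulation, as mean ± SD of more than 3 independent assays.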
# Dendritic cell [4] = test: Antiinflammatory activity in human dendritic cells assessed as reduction in LPS-induced CD83 expression on cell surface at 100 uM pretreated with LPS upto 6 hrs followed by compound addition measured after 24 hrs by FACS analysis; type: functional, cell-based
# Dendritic cell [5] = test: Antiinflammatory activity in human dendritic cells assessed as reduction in LPS-induced CD86 expression on cell surface at 100 uM pretreated with LPS upto 6 hrs followed by compound addition measured after 24 hrs by FACS analysis; type: functional, cell-based
# Dendritic cell [6] = test: Antiinflammatory activity in human dendritic cells assessed as reduction in LPS-induced TNFalpha production at 100 uM pretreated with LPS up to 6 hrs followed by compound addition measured after 24 hrs by ELISA; type: functional, cell-based; procedure, shortened: as §1
# Dendritic cell [7] = test: Antiinflammatory activity in human dendritic cells assessed as reduction in CD14 receptor cell surface expression at 100 uM incubated for 30 mins by flow cytometric analysis; type: functional, cell-based
# Procedure, shortened: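 Monocyte-derived DCs (10^5 in 200 µL complete medium) were exposed for 30 min at 37 °C without LPS. They were then washed, held on ice, stained with anti-CD14-PE, and surface CD14 was read by flow cytometry.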
smiles,measurement,setting,value
CCCCCCCCCCCCC#CC#CCCCCCCCCC(=O)NC(COCCC(=O)NCCOCCOCCOCCO[C@H]1O[C@H](CO)[C@@H](O)[C@H](O)[C@@H]1O)(COCCC(=O)NCCOCCOCCOCCO[C@H]1O[C@H](CO)[C@@H](O)[C@H](O)[C@@H]1O)COCCC(=O)NCCOCCOCCOCCO[C@H]1O[C@H](CO)[C@@H](O)[C@H](O)[C@@H]1O,Activity,Dendritic cell [1],Active
same,inhibition,Dendritic cell [2],Active
same,inhibition,Dendritic cell [3],Active
same,inhibition,Dendritic cell [4],inactive
same,inhibition,Dendritic cell [5],inactive
same,inhibition,Dendritic cell [6],inactive
same,inhibition,Dendritic cell [7],Active
